We go through 26 compounds from ChEMBL document CHEMBL1130079, “Non-peptide RGD surrogates which mimic a Gly-Asp beta-turn: potent antagonists of platelet glycoprotein IIb-IIIa” (J Med Chem, 1997).

In experiment [1] the target is Integrin alpha-IIb/beta-3 (Homo sapiens, UniProt P05106+P08514). Kind of experiment: Concentration required to reduce binding of fibrinogen to purified Fibrinogen Receptor by 50% using ELISA. In kind it is protein-complex assay. Put shortly:
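ELISA of fibrinogen binding to immobilized purified human platelet GPIIb-IIIa; biotinylated fibrinogen detected with alkaline phosphatase-labeled goat antibiotin and p-nitrophenol phosphate substrate; IC50 as inhibition of fibrinogen binding.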

The next experiment is filed under the species Homo sapiens. Description: Ability to block Glycoprotein IIb-IIIa was measured by inhibiting ADP induced human platelet aggregation (5 uM). It is filed as functional.

Sequence of Integrin alpha-IIb/beta-3 (P05106 27-788 limits assumed): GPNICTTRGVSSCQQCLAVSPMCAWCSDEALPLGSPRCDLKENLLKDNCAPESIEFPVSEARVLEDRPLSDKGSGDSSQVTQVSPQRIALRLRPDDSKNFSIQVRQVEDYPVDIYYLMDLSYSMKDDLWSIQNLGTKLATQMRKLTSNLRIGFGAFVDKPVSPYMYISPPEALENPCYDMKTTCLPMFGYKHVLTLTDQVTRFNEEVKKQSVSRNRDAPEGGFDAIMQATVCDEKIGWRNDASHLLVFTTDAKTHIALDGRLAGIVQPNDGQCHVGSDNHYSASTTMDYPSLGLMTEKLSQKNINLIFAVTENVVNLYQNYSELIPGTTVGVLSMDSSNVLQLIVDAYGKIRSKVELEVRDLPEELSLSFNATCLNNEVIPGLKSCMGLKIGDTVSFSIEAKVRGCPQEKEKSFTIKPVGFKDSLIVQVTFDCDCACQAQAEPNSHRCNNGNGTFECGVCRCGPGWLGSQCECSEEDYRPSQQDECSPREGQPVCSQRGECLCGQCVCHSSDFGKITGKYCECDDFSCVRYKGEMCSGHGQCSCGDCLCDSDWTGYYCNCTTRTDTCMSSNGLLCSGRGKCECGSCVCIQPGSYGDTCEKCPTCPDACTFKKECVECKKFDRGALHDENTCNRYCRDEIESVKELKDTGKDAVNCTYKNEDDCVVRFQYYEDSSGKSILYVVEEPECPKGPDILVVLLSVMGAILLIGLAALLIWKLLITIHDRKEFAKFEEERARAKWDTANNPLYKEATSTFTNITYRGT
Sequence of Integrin alpha-IIb/beta-3 (P08514 32-887 limits assumed): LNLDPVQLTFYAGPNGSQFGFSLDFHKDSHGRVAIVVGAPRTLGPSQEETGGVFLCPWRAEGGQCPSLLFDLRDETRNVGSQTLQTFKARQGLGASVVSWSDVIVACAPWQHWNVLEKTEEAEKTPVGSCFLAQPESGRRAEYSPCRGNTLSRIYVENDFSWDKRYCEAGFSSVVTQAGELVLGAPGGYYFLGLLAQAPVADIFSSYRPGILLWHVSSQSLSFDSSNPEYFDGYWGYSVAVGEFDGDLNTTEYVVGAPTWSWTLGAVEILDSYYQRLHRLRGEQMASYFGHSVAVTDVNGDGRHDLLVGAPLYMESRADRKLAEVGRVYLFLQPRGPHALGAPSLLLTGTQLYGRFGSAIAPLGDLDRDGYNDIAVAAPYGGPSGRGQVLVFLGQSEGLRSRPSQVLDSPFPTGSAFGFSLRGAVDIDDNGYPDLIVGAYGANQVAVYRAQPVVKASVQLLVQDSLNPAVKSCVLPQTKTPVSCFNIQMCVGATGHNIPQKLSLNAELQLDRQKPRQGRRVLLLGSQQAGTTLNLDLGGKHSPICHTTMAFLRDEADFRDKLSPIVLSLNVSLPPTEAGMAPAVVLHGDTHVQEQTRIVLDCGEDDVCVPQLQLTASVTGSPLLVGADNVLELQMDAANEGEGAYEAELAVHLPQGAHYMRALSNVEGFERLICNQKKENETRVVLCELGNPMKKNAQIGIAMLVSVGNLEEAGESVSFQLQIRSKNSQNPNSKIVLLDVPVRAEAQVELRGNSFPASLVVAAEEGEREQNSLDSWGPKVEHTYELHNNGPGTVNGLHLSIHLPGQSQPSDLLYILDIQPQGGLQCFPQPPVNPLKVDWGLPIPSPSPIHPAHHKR
Sequence of Integrin alpha-IIb/beta-3 (P08514 891-1039 limits assumed): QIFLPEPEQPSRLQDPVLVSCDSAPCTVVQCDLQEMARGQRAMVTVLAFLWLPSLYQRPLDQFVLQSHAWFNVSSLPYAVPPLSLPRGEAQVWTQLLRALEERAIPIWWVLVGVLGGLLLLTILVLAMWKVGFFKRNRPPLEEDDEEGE

With `N=C(N)c1ccc(NC(=O)c2ccc3c(c2)CCN(CC(=O)O)C3=O)cc1`, the values for the IC50 (in experiment [1]; in the experiment filed under Homo sapiens) were 0.076 µM and 0.56 µM, respectively.

For the compound `N=C(N)c1ccc(COc2ccc3c(c2)C(=O)N(CC(=O)O)CC3)cc1`, in experiment [1], the IC50 is 4 µM. The compound `N=C(N)NCCCOc1ccc2c(c1)CCN(CC(=O)O)C2=O` displayed an IC50 in experiment [1] of 44 µM. `O=C(O)CN1CCc2cc(OCC3CCNCC3)ccc2C1=O`: the IC50 in experiment [1] was determined as 55 µM. Still for that read-out and setting: for `N=C(N)NCc1cccc(COc2ccc3c(c2)CCN(CC(=O)O)C3=O)c1` the value was 14 µM. `N=C(N)c1ccc(C(=O)Nc2ccc3c(c2)CCN(CC(=O)O)C3=O)cc1`: the results for the IC50 (in experiment [1]; in the experiment filed under Homo sapiens) were 0.003 µM and 0.09 µM, respectively. Take `O=C(O)CN1CCc2cc(OCCC3CCNCC3)ccc2C1=O`: in experiment [1], the IC50 is 11 µM.

For the compound `NCCCOc1ccc2c(c1)CCN(CC(=O)O)C2=O`, the IC50 in experiment [1] stood at 48 µM.

As to `N=C(N)NCCCCOc1ccc2c(c1)C(=O)N(CC(=O)O)CC2`, the IC50 in experiment [1] worked out at 46 µM. As to `NCCCCOc1ccc2c(c1)CCN(CC(=O)O)C2=O`, in experiment [1], the IC50 is 18 µM. The compound `N=C(N)NCc1ccc(COc2ccc3c(c2)CCN(CC(=O)O)C3=O)cc1` yielded an IC50 in experiment [1] of 4 µM. Turning to `N=C(N)c1ccc(/C=C\c2ccc3c(c2)CCN(CC(=O)O)C3=O)cc1`, the IC50 in experiment [1] was found to be 0.29 µM; in the experiment filed under Homo sapiens, 5.7 µM. On to `N=C(N)NCCCCOc1ccc2c(c1)CCN(CC(=O)O)C2=O`, for which the IC50 in experiment [1] stood at 10 µM. Compound `NCCCCCOc1ccc2c(c1)CCN(CC(=O)O)C2=O` had an IC50 in experiment [1] of 28 µM. `NCCCCCCOc1ccc2c(c1)CCN(CC(=O)O)C2=O` showed an IC50 in experiment [1] of 19 µM. Compound `N=C(N)c1ccc(COc2ccc3c(c2)CCN(CC(=O)O)C3=O)cc1` gave an IC50 in the experiment filed under Homo sapiens of 30 µM. The compound `NCc1ccc(COc2ccc3c(c2)CCN(CC(=O)O)C3=O)cc1` displayed an IC50 in experiment [1] of 12 µM. In turn, `N=C(N)NCCCCCCOc1ccc2c(c1)CCN(CC(=O)O)C2=O` registered an IC50 in experiment [1] of 12 µM. In turn, `N=C(N)c1ccc(CCOc2ccc3c(c2)CCN(CC(=O)O)C3=O)cc1` gave an IC50 in experiment [1] of 6 µM.

As to `N=C(N)NCCCOc1ccc2c(c1)C(=O)N(CC(=O)O)CC2`, the half-inhibitory concentration (IC50) in experiment [1] was < 100 µM. In the case of `N=C(N)c1ccc(CCc2ccc3c(c2)CCN(CC(=O)O)C3=O)cc1`, half-maximal inhibition in the experiment listed under Homo sapiens (IC50) required 1.2 µM. As to `O=C(O)CN1CCc2cc(OCCCCC3CCNCC3)ccc2C1=O`, the half-maximal inhibitory concentration (IC50) was found to be 1.8 µM in experiment [1] and 9.8 µM in the experiment listed under Homo sapiens. As for `O=C(O)CN1CCc2cc(OCCCC3CCNCC3)ccc2C1=O`, in experiment [1], the half-inhibitory concentration (IC50) stood at 6 µM.

As for `N=C(N)c1ccc(/C=C/c2ccc3c(c2)CCN(CC(=O)O)C3=O)cc1`, the results for the half-maximal inhibitory concentration (IC50) (in experiment [1]; in the experiment filed under Homo sapiens) were 0.048 µM and 0.34 µM, respectively.

For `NCc1cccc(COc2ccc3c(c2)CCN(CC(=O)O)C3=O)c1`, the IC50 in experiment [1] is 77 µM. For `N=C(N)c1ccc(C#Cc2ccc3c(c2)CCN(CC(=O)O)C3=O)cc1`, the figures for the IC50 (in experiment [1]; in the experiment filed under Homo sapiens) were 0.033 µM and 0.52 µM, respectively.
